Results taken from PubChem BioAssay AID624399 (The Scripps Research Institute Molecular Screening Center, 2012).
Activity calls are given as the source filed them.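 Rule for the calls: active = increase in reporter activity of 20% or more; inactive = increase below 20%, or a negative response.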

Tested on: BG1Luc4E2 cells, ERE-luciferase luminescence, 24 h
Experiment: estrogenic induction of ERE reporter expression – BG1Luc4E2 ovarian carcinoma cells, luminescence, counter-screen for AHR activator project, late-stage follow-up (AID 624399)
Conditions: at 10 µM; stronger effect = higher value
How it was run: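 Assay system: BG1Luc4E2 cells, firefly luciferase reporter under two synthetic EREs; Controls: 17β-estradiol at 1 nM as positive control; Measured by: firefly luciferase luminescence measured after cell lysis; Evaluation: maximum % reporter activation; Timing: 24 h compound exposure at 37 °C after 5-day depletion; Compound: single test concentration of 10 µM per compound.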

SMILES	activation
COc1ccc(NC(=O)c2ccc(C(=O)Nc3ccc(OC)cc3OC)nc2)c(OC)c1	-0.5% (inactive)
Cc1ccc(-c2cc(-c3cccc(F)c3)n[nH]2)c(O)c1	3.8% (inactive)
COc1ccc(Cl)cc1NC(=O)c1ccc(C(=O)Nc2cc(Cl)ccc2OC)nc1	-3.6% (inactive)
COc1ccc(Nc2cc(Cl)nc(N)n2)cc1OC	13.6% (inactive)
Cc1ccc(O)c(-c2cc(-c3ccccc3Cl)[nH]n2)c1	11.6% (inactive)
Cc1ccc(-c2cc(-c3ccc(F)cc3)n[nH]2)c(O)c1	5.8% (inactive)
COc1ccc(Nc2cc(Cl)nc(N)n2)cc1	2.2% (inactive)
CN(Cc1cc(-c2cccs2)n[nH]1)Cc1coc2ccccc2c1=O	-2.6% (inactive)
Nc1nc(Cl)cc(Nc2ccc(Oc3ccccc3)cc2)n1	3.3% (inactive)
Cc1csc(SCC(=O)Nc2ccccn2)n1	-2.6% (inactive)
O=C(CSc1nc2ccccc2s1)Nc1ccccn1	-1% (inactive)
Cc1cccc(NC(=O)c2cc(-c3ccc(C)cc3O)n[nH]2)c1	1.8% (inactive)
Cc1ccc(NC(=O)c2ccc(C(=O)Nc3ccc(C)cc3C)nc2)c(C)c1	-1.6% (inactive)
Cc1cc(Br)cc(C)c1Nc1ccnc(Nc2ccc(C#N)cc2)n1	-3.5% (inactive)
O=C(CSc1nc(-c2ccc(F)cc2)cs1)Nc1ccccn1	1% (inactive)
Nc1nc(Cl)cc(Nc2ccccc2F)n1	-0.9% (inactive)
CCOc1ccccc1NC(=O)c1ccc(C(=O)Nc2ccccc2OCC)nc1	-2.8% (inactive)
COc1ccc(O)c(-c2cc(-c3cccs3)[nH]n2)c1	-3% (inactive)
Cc1ccnc(NC(=O)CSc2nc3ccccc3s2)c1	-3.7% (inactive)
Cc1cccc(C)c1NC(=O)c1ccc(C(=O)Nc2c(C)cccc2C)nc1	-5.1% (inactive)
O=C(CSc1nc2ccccc2s1)Nc1ccc(Cl)cn1	-2% (inactive)
Cc1cc(Nc2ccc(F)cc2)nc(N)n1	-2.7% (inactive)
Cc1ccc(-c2cc(-c3ccc(Cl)cc3)n[nH]2)c(O)c1	3.2% (inactive)
COc1ccc(-c2cc(-c3ccc(C)cc3O)[nH]n2)cc1	-7.2% (inactive)
CCOC(=O)c1c(C)nn(-c2cc(Cl)ccc2Cl)c1C	-3.3% (inactive)
